For experiment [1], the target named is T1, Low molecular weight phosphotyrosine protein phosphatase (Saccharomyces cerevisiae S288c, UniProt P40347).
T1 sequence (P40347 whole entry): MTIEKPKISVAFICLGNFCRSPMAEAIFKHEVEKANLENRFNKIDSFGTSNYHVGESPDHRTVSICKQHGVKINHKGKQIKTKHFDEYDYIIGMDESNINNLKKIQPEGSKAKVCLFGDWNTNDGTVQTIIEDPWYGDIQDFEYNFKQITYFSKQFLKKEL
The experiment is described as follows: Inhibition of Saccharomyces cerevisiae Ltp1. The gist of the method:
(§1)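 p-Nitrophenylphosphate hydrolysis at 37 °C in pH 7.0 buffer with 0.075 M β,β-dimethylglutarate, 1 mM EDTA and 5 mM DTT. The enzyme was added to start the reaction, which was stopped with 1 M KOH. Released p-nitrophenolate was read at 400 nm. Initial rates were measured in triplicate with substrate fixed at each PTP's Km. IC50 was fitted from Vi/V0 = IC50/(IC50+[I]).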

Experiment [2] deals with T2, Tyrosine-protein phosphatase non-receptor type 1 (Homo sapiens, UniProt P18031).
T2 sequence (P18031 whole entry): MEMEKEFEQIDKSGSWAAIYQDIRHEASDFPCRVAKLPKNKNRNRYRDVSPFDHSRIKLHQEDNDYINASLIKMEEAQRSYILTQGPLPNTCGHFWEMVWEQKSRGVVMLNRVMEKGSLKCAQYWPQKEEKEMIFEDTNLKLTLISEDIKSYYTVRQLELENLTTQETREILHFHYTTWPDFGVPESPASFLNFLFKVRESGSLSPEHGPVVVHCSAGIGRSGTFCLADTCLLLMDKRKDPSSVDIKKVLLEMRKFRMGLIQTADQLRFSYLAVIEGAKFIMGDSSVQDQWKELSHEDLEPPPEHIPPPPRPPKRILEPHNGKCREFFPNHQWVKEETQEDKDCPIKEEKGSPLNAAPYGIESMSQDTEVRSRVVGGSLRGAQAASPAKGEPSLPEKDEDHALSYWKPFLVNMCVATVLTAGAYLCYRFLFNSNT
The experiment is described as follows: Inhibition of GST-tagged human PTP1B. In outline: as §1

The target in experiment [3] is T3, Low molecular weight phosphotyrosine protein phosphatase (Homo sapiens, UniProt P24666).
T3 sequence (P24666 whole entry): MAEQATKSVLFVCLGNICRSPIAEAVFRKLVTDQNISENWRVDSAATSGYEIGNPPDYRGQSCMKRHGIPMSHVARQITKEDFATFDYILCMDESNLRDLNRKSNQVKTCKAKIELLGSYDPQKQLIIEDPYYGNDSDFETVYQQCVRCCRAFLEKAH
In words: Inhibition of GST-tagged human LMW PTP1B IF1 isoform. In outline: as §1

Experiment [4] addresses Low molecular weight PTP, IF2 isoform (Homo sapiens). The experiment is described as follows: Inhibition of GST-tagged human LMW PTP1B IF2 isoform.

One may read the IC50 as the midpoint of a concentration-inhibition curve. Higher therefore signals weaker potency. Regarding `O=C(O)c1ccc(CN2C(=O)/C(=C/c3cccc(Oc4ccccc4)c3)S/C2=N\c2ccccc2)cc1`, the 50% inhibitory concentration (IC50) in experiment [1] came out at 11.1 µM; in experiment [2] it was 1.9 µM.
As to `O=C(O)c1ccc(CN2C(=O)/C(=C/c3cccc(O)c3)S/C2=N\c2ccccc2)cc1`, the IC50 in experiment [3] is 62.5 µM; in experiment [4] it was > 250 µM; in experiment [1], > 250 µM; in experiment [2], 35.4 µM.
Take `O=C(O)c1ccc(CN2C(=O)/C(=C/c3ccc4ccccc4c3)S/C2=N\c2ccccc2)cc1`: the half-inhibitory concentration (IC50) in experiment [3] is 3.7 µM; in experiment [4], 13.8 µM; in experiment [1], 27.6 µM; in experiment [2], 1.9 µM.
In the same order, the values of `O=C(O)c1ccc(CN2C(=O)/C(=C/c3ccc(O)cc3)S/C2=N\c2ccccc2)cc1` are 47.7 µM, 270 µM, 195 µM and 30.1 µM.
On to `O=C(O)c1ccc(CN2C(=O)/C(=C/c3ccc(OCc4ccccc4)cc3)S/C2=N\c2ccccc2)cc1`, for which the concentration for half-maximal inhibition (IC50) in experiment [1] came out at 15.9 µM; in experiment [2], 1.1 µM.
On the same counts, the results for `O=C(O)c1ccc(CN2C(=O)/C(=C/c3cccc4ccccc34)S/C2=N\c2ccccc2)cc1` are > 500 µM and 14 µM.
For the compound `O=C(O)c1ccc(CN2C(=O)/C(=C/c3ccc(Oc4ccccc4)cc3)S/C2=N\c2ccccc2)cc1`, the values for the IC50 in experiment [1] and in experiment [2] were 6.3 µM and 1.1 µM, respectively.
On the same counts, the results for `O=C(O)c1ccc(CN2C(=O)/C(=C/c3ccc(O)c(C(=O)O)c3)S/C2=N\c2ccccc2)cc1` are 345 µM and 19.5 µM.
On the same counts, the results for `O=C(O)c1ccc(CN2C(=O)/C(=C/c3cccc(OCc4ccccc4)c3)S/C2=N\c2ccccc2)cc1` are 12.9 µM and 3.8 µM.
Take `COc1ccc(/C=C2\S/C(=N\c3ccccc3)N(Cc3ccc(C(=O)O)cc3)C2=O)cc1O`: the concentration for half-maximal inhibition (IC50) in experiment [1] is > 250 µM; in experiment [2], 32.1 µM.
`COc1cc(/C=C2\S/C(=N\c3ccccc3)N(Cc3ccc(C(=O)O)cc3)C2=O)ccc1O`: the IC50 in experiment [1] was > 250 µM; in experiment [2], 33.7 µM.

Values taken from ChEMBL document CHEMBL1153913, “5-Arylidene-2-phenylimino-4-thiazolidinones as PTP1B and LMW-PTP inhibitors” (Bioorg Med Chem, 2009).
